Measurements reported in publication PMC12594201 (Proteins, 2025).

Legend:
β‐clamp [1] = target: T1, β‐clamp (Escherichia coli, UniProt P0A988); conditions: literature values; ref [34], [35]; cited from earlier work
β‐clamp [2] = target: T1, β‐clamp; assay: Calculated fraction of β‐clamp bound / saturation level; assay type: binding, E. coli; conditions: NMR titration, 200 μM β‐clamp with up to 800 μM peptide
Summary of the method: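 Fraction of β-clamp bound computed from the quadratic single-site equation using total protein concentration, total ligand concentration and K_D. […]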

T1 sequence (P0A988 whole entry): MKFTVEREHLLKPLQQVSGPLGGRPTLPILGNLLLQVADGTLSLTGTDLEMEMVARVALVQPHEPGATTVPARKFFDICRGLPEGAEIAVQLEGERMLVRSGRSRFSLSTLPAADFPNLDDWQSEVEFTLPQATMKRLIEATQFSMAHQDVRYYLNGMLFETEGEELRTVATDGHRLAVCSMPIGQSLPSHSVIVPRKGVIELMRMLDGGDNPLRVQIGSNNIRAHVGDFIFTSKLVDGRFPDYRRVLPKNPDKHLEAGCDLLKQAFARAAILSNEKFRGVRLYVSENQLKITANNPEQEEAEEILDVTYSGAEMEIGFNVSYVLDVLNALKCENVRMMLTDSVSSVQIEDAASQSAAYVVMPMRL

## NH3 ^+‐GWLDPQMERQLVLGL‐COO^— [pol IV*]
β‐clamp [1]
  Kd: 2 to 8 µM
β‐clamp [2]
  saturation level of β‐clamp: > 98%
